# Measurements taken from the RNAGym collection of RNA variant scans (doi:10.1038/s41586-018-0170-7).
# B1: tRNA (parent)
# chain: GUUCCGUUGGCGUAAUGGUAACGCGUCUCCCUCCUAAGGAGAAGACUGCGGGUUCGAGUCCCGUACGGAACG
# Variants of: B1
# Test: yeast fitness, log relative to wild type (ln ratio); higher = fitter; tRNA-Arg(CCU), competitive growth, 37 C, 1 M NaCl
# Method in brief: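 Variants were counted by 125 bp paired-end Illumina sequencing after pools of a combinatorial tRNA-Arg(CCU) library, held on a HIS3 centromeric plasmid in BY4742 lacking the chromosomal gene, grew ~6.5 generations (~26.5 h) in SC-HIS 1M NaCl at 37 °C. Each genotype's fitness is the natural log of its generations relative to the wild type's. Generations were OD-scaled log2 output/input frequencies, inverse-variance weighted over replicates.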
row,Variant,yeast fitness (ln)
1,C27U C46U A69G A70G,-0.0578
2,G1A U2G G6U A43C C46U A69G A70U,-0.354
3,U2C C27U A69G,-0.23
4,U2C A43C C46U C66U A70U,-0.0497
5,C27U A43C C66A A69G A70G C71U,-0.369
6,C27U A43C C46U C66A A69G A70U,-0.156
7,G1A U2G G6U C27U C66U A69G A70G C71U,-0.446
8,G6A C27U A43C C66U A69G A70U,-0.452
9,U2C G6U A43C C46U A69G A70G C71U,-0.149
10,G6U C46U C66U C71U,-0.183
11,U2G A70U,-0.00577
12,G1A G6U A43C C66U A69G A70U C71U,-0.433
13,U2G G6A C27U C46U C66U A69G A70U C71U,-0.394
14,G1A U2G G6U A43C A69G A70G,-0.277
15,G1A U2C G6A C27U A43C C46U C66U A69G A70G C71U,-0.0617
16,U2C G6U C46U A70U C71U,-0.0786
17,G1A G6U C27U A43C C66A A70G,-0.33
18,G1A U2G G6A C27U C66A A69G A70G C71U,-0.353
19,U2G A43C C46U,-0.0426
20,G6U A43C A69G A70U,-0.371
21,G1A G6U A43C A70G,-0.21
22,G1A G6A C27U C46U A69G A70U,-0.24
23,G1A U2C G6U A43C C46U A70G C71U,-0.359
24,G1A U2C A43C C46U A69G A70U C71U,-0.384

row,Variant,yeast fitness (ln)
1,U2G G6U C27U A43C A69G C71U,-0.439
2,G1A G6A A43C C66U A70G C71U,-0.377
3,U2G G6A A43C C66U A70U C71U,-0.49
4,G1A U2C C46U C71U,-0.0165
5,U2G G6A C27U C66A A69G A70U,-0.287
6,G1A U2G A43C C46U C66A A69G A70G C71U,-0.24
7,U2G A43C A69G A70G C71U,-0.168
8,G1A G6U A43C C66A,-0.19
9,G1A G6A A43C C46U A70U C71U,-0.191
10,U2C G6U A43C C66A A70G C71U,-0.0145
11,G1A U2C G6A C46U A69G A70U,-0.0526
12,U2G C66A A70G,-0.0918
13,G1A G6U A43C C46U C66A C71U,-0.0191
14,G6U C27U A43C C46U C66U C71U,-0.355
15,G1A U2G G6A C27U A43C C46U A69G A70G C71U,-0.424
16,U2G C27U A43C C66U A70G C71U,-0.331
17,G6U C46U C66U A70G,-0.153
18,G1A U2G G6U C27U C46U A69G A70U,-0.314
19,C27U A43C C46U C66U A69G,-0.204
20,G1A U2G A43C C46U C66U A69G A70G C71U,-0.323
21,C27U C66U A69G C71U,-0.313
22,G1A U2G G6U C27U A43C C46U A70U,-0.341
23,G1A U2G G6A C27U C66A A70U,-0.129
24,U2C G6U C27U C46U A70G C71U,-0.359

row,Variant,yeast fitness (ln)
1,G1A G6U C46U C66A A69G A70U,-0.106
2,G1A U2C G6U C46U C66A A69G A70G,-0.139
3,G6A C27U C66A A70U C71U,-0.246
4,U2C C27U C66U A70U C71U,-0.324
5,G1A G6U C27U A43C C66U C71U,-0.403
6,U2C G6A C27U C66A A70U C71U,-0.269
7,G1A U2G G6U A43C C66U A70U,-0.284
8,G1A U2C A70G C71U,-0.0141
9,U2G G6U A43C C46U C66U A70G C71U,-0.241
10,G6U C27U C66A A70G C71U,-0.294
11,U2G G6U C27U A43C C46U A69G,-0.199
12,G1A G6U A43C C46U C66A A70G C71U,-0.237
13,G1A U2G G6U C27U A43C C46U C66U A70U C71U,-0.647
14,G1A U2C G6A C27U C46U A70U C71U,-0.0799
15,U2G C66U A70G,-0.0789
16,G1A C27U C71U,-0.0389
17,G1A U2G G6A A43C C46U C71U,-0.23
18,G1A C27U A43C A69G C71U,-0.318
19,G6A A43C C66U A69G A70G C71U,-0.261
20,U2C G6U C66U A69G A70U,-0.179
21,U2C C27U A43C C46U A70U C71U,-0.0649
22,U2C G6A A43C A69G A70G,-0.0768
23,U2G G6A C66A A69G A70U,-0.0595
24,U2C G6A C46U C66U A70U C71U,-0.183

row,Variant,yeast fitness (ln)
1,C27U C66U A69G A70G,-0.19
2,G6A C66A C71U,-0.0747
3,U2C G6U C27U C66U,-0.0859
4,U2G G6U A43C C66A,-0.122
5,U2G C66U A69G A70G C71U,-0.204
6,G6U C27U C71U,-0.222
7,G1A U2G C27U A43C A70U C71U,-0.167
8,U2C G6U C27U C66U A69G A70U C71U,-0.566
9,U2C G6U A43C C66U A70U,-0.194
10,C66A A69G A70U,-0.0115
11,C27U A43C C46U,-0.00723
12,G1A G6U C46U C66A A70G C71U,-0.0299
13,G1A U2C C27U C46U C66U A70U,-0.0209
14,U2C G6A C46U C71U,-0.0887
15,G1A G6U C27U A69G C71U,-0.371
16,U2C C66U A69G A70G,-0.0264
17,U2C G6U A43C C46U C66A A69G A70G C71U,-0.00753
18,U2C G6A C27U A43C C46U C66U A70U C71U,-0.225
19,U2G G6A C27U A70G C71U,-0.216
20,G1A U2G C27U A43C C66A A70U,-0.195
21,U2C G6A C27U C66U A70U,-0.203
22,U2G C46U A69G A70U C71U,-0.191
23,G1A A43C C46U C66A A70G,-0.113
24,G1A G6A C27U A43C C66U A69G A70G,-0.383

row,Variant,yeast fitness (ln)
1,G1A U2C G6A C27U A43C A70U,-0.0697
2,U2G G6A C46U C66A A69G A70U,-0.0517
3,U2C G6U A69G A70G,-0.133
4,G1A U2G G6A C27U A43C C66U A70G,-0.337
5,G6A C27U C46U,-0.149
6,G1A C27U A43C A70G,-0.173
7,U2C C27U C66A A69G A70G C71U,-0.142
8,U2G G6A A43C C46U A70U C71U,-0.118
9,U2G C27U A69G C71U,-0.152
10,G1A G6U C27U A43C C46U C66U A69G A70U,-0.452
11,G1A U2G G6U C46U C66U A69G C71U,-0.466
12,G1A U2G G6U C27U A43C C66U A70G,-0.4
13,G1A U2G G6U A43C A69G A70U,-0.456
14,G1A U2G G6A C27U A43C C46U A69G A70U,-0.279
15,G1A U2G G6U A69G A70G C71U,-0.427
16,G6A C27U A43C C46U C66U A69G,-0.188
17,U2G G6A A43C C46U A69G A70U C71U,-0.347
18,G1A U2C A43C C46U A70U C71U,-0.0746
19,U2G G6A A69G A70U C71U,-0.264
20,U2C C27U C66A A70G C71U,-0.157
21,G6A C27U C46U A70U,-0.144
22,G6A C66U A70U C71U,-0.462
23,G1A G6A C27U A43C C46U C66U A69G C71U,-0.499
24,G1A G6A C27U C66U A69G C71U,-0.321

row,Variant,yeast fitness (ln)
1,G1A C27U A43C A69G A70G C71U,-0.299
2,G6A C27U C66U A69G A70U C71U,-0.462
3,U2G C27U C66U C71U,-0.194
4,G1A G6U A43C C46U C66A A69G A70U C71U,-0.301
5,G1A G6U A69G A70U,-0.131
6,U2C G6A C27U C66A A70G C71U,-0.106
7,U2G G6A C46U C66U A69G,-0.163
8,G1A U2C G6A C46U C71U,-0.108
9,U2C G6A C27U A43C C46U C66A A70U,-0.0497
10,G1A C27U C46U C66A A69G A70G,-0.248
11,G6A A43C C66A A70U C71U,-0.395
12,U2G G6U C27U A43C C66A A70G,-0.214
13,U2G C46U C66A A70U,-0.0904
14,G1A U2C G6A C27U A43C C46U C66U A70U C71U,-0.252
15,U2G G6U C27U A43C C46U C71U,-0.197
16,U2G G6U A43C C66U A69G A70U,-0.379
17,G1A U2G G6A C27U A43C C46U C66U A69G A70U C71U,-0.384
18,U2G G6A C46U C66U A70U C71U,-0.0272
19,G1A C27U A69G A70G,-0.215
20,G1A G6U A43C C46U C66U A70G,-0.261
21,U2C C27U C66A A69G A70U,-0.119
22,G6A C66U A70G,-0.00631
23,G6A C27U A43C C46U A69G A70G,-0.237
24,U2G G6U C27U A43C C46U C66U A69G A70U C71U,-0.507

row,Variant,yeast fitness (ln)
1,G1A A43C C66U A70U,-0.21
2,G1A G6U C46U A69G C71U,-0.297
3,U2C G6U C27U A43C C66A A69G A70U C71U,-0.398
4,G1A U2G C27U A43C C66A A70G C71U,-0.317
5,G1A G6U C66A A70G,-0.196
6,C27U A43C C66A A69G A70G,-0.181
7,G1A G6U A43C C66U A69G A70G,-0.469
8,G1A A43C C46U A70G C71U,-0.032
9,G1A U2G G6A A69G A70G,-0.333
10,U2G G6A C27U A69G A70G,-0.193
11,G1A U2G C27U A43C C66U A70U,-0.282
12,A43C C46U C66U C71U,-0.115
13,U2G G6U A43C C46U C66A C71U,-0.154
14,U2C A43C C46U,0.00393
15,U2C G6A C46U C66U C71U,-0.164
16,G1A U2G G6A C46U A70G,-0.176
17,G1A U2G G6U C27U C46U A69G A70G C71U,-0.35
18,G6U A43C C46U C66U A69G A70G C71U,-0.325
19,G1A U2G G6A C27U A43C C66U A69G A70U C71U,-0.489
